Entries after “also recorded” stand apart in the source; their conditions may differ.
Key:
K562 cells = settings: 10 nM; cited from earlier work
MCF7 cells [1] = experiment: Western blot of histone methylation levels in MCF7 cells; assay type: cell-based, human
Procedure, shortened: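 MCF7 cells were treated with test compound at the indicated concentrations, or 0.1% DMSO, for 30 or 48 h. Total cell lysates were analysed by Western blot with histone methylation antibodies.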

KDM5B [2] = settings: cited from earlier work
BT474 cells [3] = experiment: Cellular H3K4me3 level in BT474 cells; assay type: cell-based, human
MCF7 cells [4] = experiment: Real-time RT-PCR of KDM5 target genes in MCF7 cells; assay type: cell-based, human; settings: MCF7, 1 μM for 2 days
KDM5A catalytic domain = experiment: Isothermal titration calorimetry, binding to KDM5A catalytic domain; design: species or system human; settings: ITC
Procedure, shortened: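 Binding was measured by isothermal titration calorimetry with the KDM5A(1−588)ΔAP catalytic-domain construct (internal ARID and PHD1 deleted). KD was the read-out.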

KDM5B [5] = experiment: AlphaLISA demethylase assay, KDM5B; assay type: biochemical, human; settings: AlphaLISA IC50 values; recombinant catalytic domains, same enzyme concentration
KDM5A(1−739)ΔAP = molecular target: T1, KDM5A(1−739)ΔAP (Homo sapiens, UniProt P29375, DEL88-347); experiment: Promega Succinate-Glo demethylase assay; assay type: biochemical; settings: for reversibility of inhibition after buffer exchange / dialysis: [E] = 5 μM, initial [I] = 100 μM, four times of buffer exchange; for dependence of inhibition of KDM5A on αKG concentration: three αKG concentrations (10, 100, 1000 μM), 20 min preincubation; for effect of preincubation with KDM5A on inhibition potency: with or without incubation for 20 min
T1 sequence (P29375 with tags, fused parts or gaps DEL88-347 limits assumed): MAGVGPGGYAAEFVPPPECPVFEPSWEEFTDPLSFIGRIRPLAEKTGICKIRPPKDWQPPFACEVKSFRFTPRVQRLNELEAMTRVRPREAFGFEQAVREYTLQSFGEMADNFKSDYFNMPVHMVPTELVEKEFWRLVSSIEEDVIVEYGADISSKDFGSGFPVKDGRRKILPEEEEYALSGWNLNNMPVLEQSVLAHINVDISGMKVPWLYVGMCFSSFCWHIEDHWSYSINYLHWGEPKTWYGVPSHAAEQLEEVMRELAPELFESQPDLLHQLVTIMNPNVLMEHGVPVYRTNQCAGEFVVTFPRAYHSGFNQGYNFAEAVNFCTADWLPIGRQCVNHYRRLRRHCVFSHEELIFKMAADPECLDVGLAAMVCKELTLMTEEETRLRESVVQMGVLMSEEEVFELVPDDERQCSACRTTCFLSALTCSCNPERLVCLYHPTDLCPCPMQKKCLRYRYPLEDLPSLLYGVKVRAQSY
Procedure, shortened: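 Succinate-Glo assay: KDM5A(1−739)ΔAP (0.8 μM) was preincubated 20 min with 2-fold serial dilutions of test compound. Reactions were started with αKG (10, 100 or 1000 μM) plus H3(1−24)K4me3 peptide (60 μM), in 10 μM (NH4)2Fe(SO4)2, 100 μM ascorbate, 50 mM HEPES pH 8.0 and 5% DMSO. They ran 10 min at ambient temperature (n = 3), then succinate detection reagents were added. IC50 came from a four-parameter fit.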

PAMPA permeability assay = assay type: in vitro ADME; settings: pH 7.4
KDM4A = molecular target: T2, KDM4A (Homo sapiens, UniProt O75164); experiment: AlphaLISA demethylase assay, KDM4A; assay type: biochemical
T2 sequence (O75164 1-359 limits assumed): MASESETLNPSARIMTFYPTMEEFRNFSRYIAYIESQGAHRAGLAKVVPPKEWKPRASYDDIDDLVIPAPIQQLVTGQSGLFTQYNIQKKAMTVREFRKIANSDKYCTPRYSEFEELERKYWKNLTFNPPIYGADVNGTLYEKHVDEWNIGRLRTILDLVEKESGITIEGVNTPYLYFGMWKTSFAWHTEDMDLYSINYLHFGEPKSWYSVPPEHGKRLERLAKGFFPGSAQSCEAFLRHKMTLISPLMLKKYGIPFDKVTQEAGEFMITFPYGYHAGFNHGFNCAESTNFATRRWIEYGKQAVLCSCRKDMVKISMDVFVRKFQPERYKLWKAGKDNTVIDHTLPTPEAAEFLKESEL

KDM5A = experiment: ESI mass spectrometry of KDM5A with inhibitors; assay type: binding, human; settings: KDM5A 50 μM, inhibitor 0.5 mM, 30 min, ambient temperature
MCF7 = experiment: Bright-field microscopy of live cells, MCF7; assay type: cell-based, human; settings: MCF7, 24 h; N73: between 5 and 10 μM
MDA-MB-231 = experiment: Bright-field microscopy of live cells, MDA-MB-231; assay type: cell-based, human; settings: MDA-MB-231, 24 h; N73: between 5 and 10 μM
HEK293T = experiment: Bright-field microscopy of live cells, HEK293T; assay type: cell-based, human; settings: 24 h, N73: between 5 and 10 μM
[6] = Stability in culture media; assay type: in vitro ADME; settings: after 24 h
BT474 cells [7] = experiment: IncuCyte live cell proliferation, BT474; assay type: cell-based, human
Procedure, shortened: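 BT474 cells were treated with test compound. Growth was followed by live-cell imaging every 4 h over 300 h, with percent confluence as the read-out.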

BT474 cells [8] = experiment: Cellular extract experiment, BT474 cells; assay type: in vitro ADME, human

**Q.** Which “cytotoxicity for EGFR expressing K562 cells” value (K562 cells) does the source give for `CN(C)C/C=C/C(=O)Nc1cc2c(Nc3ccc(F)c(Cl)c3)ncnc2cc1O[C@H]1CCOC1` [Afatinib] here?
**A.** The value was “complete cytotoxicity”.

**Q.** With `CCOC(=O)CCNc1cc(N2CCc3ccccc3CC2)nc(-c2ccccn2)n1` [GSK-J4] as the molecule, how does the “overall levels of H3K4me3 or H3K27me3” value (MCF7 cells [1]; MCF7, same conditions tested) read?
**A.** Its value is “influences little of the overall levels of H3K4me3 or H3K27me3”.

**Q.** Which “selectivity for the KDM5 family over KDM4A” value (KDM5B [2]) does the source give for `CCOC(=O)c1ccnc(CNCC(=O)N(CC)CCN(C)C)c1` [KDM5-C70] here?
**A.** Its value is 10 ×.

**Q.** And the “cellular H3K4me3 levels” value (BT474 cells [3]; BT474, 1 μM)?
**A.** Its value is “increase in cellular H3K4me3 levels”.

**Q.** What about the “cellular H3K4me3 levels” value (MCF7 cells [1]; MCF7, 1 μM) of the same molecule?
**A.** The value was “increase in cellular H3K4me3 levels”.

**Q.** What about the “increase of expression of STING, MT1F, and MT1H” value (MCF7 cells [4]) of the same molecule?
**A.** The value was “up to 6 fold”.

**Q.** Which results are given for `CN1CCCC1CCOC(c1cc2nccc(C(=O)O)c2s1)c1ccccc1Cl` (stereo not drawn) [N49, 2-((2-Chlorophenyl)(2-(1-methylpyrrolidin-2-yl)-ethoxy)methyl)thieno[3,2-b]pyridine-7-carboxylic Acid]?
**A.** difference in binding affinity (KD) to KDM5A between N46 and N49 (KDM5A catalytic domain): approximately 2 fold; selectivity for KDM5B over KDM4A (KDM5B [5]): 7−8 fold

**Q.** For `Nc1cccc(C(OCCN2CCCCC2)c2cc3nccc(C(=O)O)c3s2)c1` (stereo not drawn) [N70, 2-((3-aminophenyl)(2-(piperidin-1-yl)ethoxy)-methyl)thieno[3,2-b]pyridine-7-carboxylic acid], which “reversibility of inhibition after buffer exchange / dialysis” value (KDM5A(1−739)ΔAP) is on record?
**A.** The value was “could be reversed after dialysis; also recorded: removes the noncovalent modifying N70 from solution; also recorded: enzyme activity could be restored after buffer exchange”.

**Q.** And the “dependence of inhibition of KDM5A on αKG concentration” value (KDM5A(1−739)ΔAP)?
**A.** Its value is “αKG-competitive inhibition; also recorded: dependent on αKG concentration”.

**Q.** And the “effect of preincubation with KDM5A on inhibition potency” value (KDM5A(1−739)ΔAP)?
**A.** The value was “insensitive”.

**Q.** And the “selectivity for KDM5B over KDM4A” value (KDM5B [5])?
**A.** Its value is 7−8 fold.

**Q.** And the Papp at 30 min, 0.05 mM (PAMPA permeability assay)?
**A.** The Papp at 30 min, 0.05 mM was 10 to 100 ×10⁻⁶ cm/s.

**Q.** And the “inhibition constants against KDM4A, N70 compared with N71” value (KDM4A)?
**A.** The value was “about the same”.

**Q.** Which results are given for `CN(C)C/C=C/C(=O)Nc1cccc(C(OCCN2CCCCC2)c2cc3nccc(C(=O)O)c3s2)c1` (stereo not drawn) [N71, (E)-2-((3-(4-(Dimethylamino)but-2-enamido)-phenyl)(2-(piperidin-1-yl)ethoxy)methyl)thieno[3,2-b]pyridine-7-carboxylic Acid]?
**A.** covalent modification of KDM5A enzyme by mass spectrometry (KDM5A): covalently modified KDM5A enzyme completely; cell killing / effect on cell growth (MCF7): no effect on cell growth; cell killing / effect on cell growth (MDA-MB-231): no effect on cell growth; dependence of inhibition of KDM5A on enzyme concentration (KDM5A(1−739)ΔAP): dependent on enzyme concentration; kinact/KI (KDM5A(1−739)ΔAP): ~8000 M⁻¹ s⁻¹; IC50 value lower than that of N70 (KDM5A(1−739)ΔAP; 100 μM αKG concentration): ~ 50 fold; reversibility of inhibition after buffer exchange / dialysis (KDM5A(1−739)ΔAP): persisted even after dialysis; also recorded: does not perturb N71 complex with KDM5A; also recorded: no effect on the inhibition; dependence of inhibition of KDM5A on αKG concentration (KDM5A(1−739)ΔAP): no significant change to IC50 values with variation in αKG concentration; also recorded: did not appear to be sensitive to the αKG concentration; effect of preincubation with KDM5A on inhibition potency (KDM5A(1−739)ΔAP): increased inhibition potency; cell killing / effect on cell growth (HEK293T): no effect on cell growth; inhibition constants against KDM4A, N70 compared with N71 (KDM4A): about the same

**Q.** Which results are given for `CC(C)OC(=O)c1ccnc2cc(C(OCCN3CCCCC3)c3cccc(NC(=O)/C=C/CN(C)C)c3)sc12` (stereo not drawn) [N73, Isopropyl (E)-2-((3-(4-(Dimethylamino)but-2-enamido)phenyl)(2-(piperidin-1-yl)ethoxy)methyl)thieno[3,2-b]-pyridine-7-carboxylate]?
**A.** remained unchanged in culture media [6]: Approximately 80%; cell killing / effect on cell growth (MCF7): noteworthy difference in cell killing; cell growth (percent confluence) (BT474 cells [7]; BT474, low doses, period of >12 days): do not affect cell growth; cell killing / effect on cell growth (MDA-MB-231): noteworthy difference in cell killing; cell killing / effect on cell growth (HEK293T): noteworthy difference in cell killing; cellular H3K4me3 methylation levels (BT474 cells [3]; BT474, doses up to 5 μM, 48 h, immunocytochemistry): does not increase H3K4me3 level; also recorded: no impact on cellular H3K4me3 methylation levels; intracellular esterase-mediated conversion of ester N73 to acid N71 (BT474 cells [8]; 24 h): appeared to be inefficient; cell extract level of ester N73 relative to acid N71 (BT474 cells [8]; incubated 24 h, lysed): 100 fold; Papp at 30 min, 0.05 mM (PAMPA permeability assay): 10 to 100 ×10⁻⁶ cm/s

**Q.** Which results are given for `CC(C)OC(=O)c1ccnc2cc(C(OCCN3CCCCC3)c3cccc(N)c3)sc12` (stereo not drawn) [SI-5, Isopropyl 2-((3-Aminophenyl)(2-(piperidin-1-yl)-ethoxy)methyl)thieno[3,2-b]pyridine-7-carboxylate]?
**A.** growth inhibition (percent confluence) (BT474 cells [7]; BT474, highest concentration tested 28 μM): some growth inhibition at the highest concentration tested; Papp at 30 min, 0.05 mM (PAMPA permeability assay): > 100 ×10⁻⁶ cm/s

Source: paper PMC6467790 (Journal of medicinal chemistry, 2018)
